# Compound activity deposited in PubChem by The Scripps Research Institute Molecular Screening Center.
# The list is not random: actives were taken first. Their share in the collection is about 2.3%.
# TAAR1 agonist: human TAAR1 agonism. AID 624467. CHO RD-HGA16 TAAR1, Fluo-8 calcium fluorescence; vehicle wells 0%, saturating PEA agonist 100%. Q96RJ0. 0.99% of 360,000 active. activation, % at 3 µM;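 active = activation above the mean activation of all test compounds in the run plus 3 SD, cut at about 38% in these data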
# Target sequence (Q96RJ0 whole entry, looked up): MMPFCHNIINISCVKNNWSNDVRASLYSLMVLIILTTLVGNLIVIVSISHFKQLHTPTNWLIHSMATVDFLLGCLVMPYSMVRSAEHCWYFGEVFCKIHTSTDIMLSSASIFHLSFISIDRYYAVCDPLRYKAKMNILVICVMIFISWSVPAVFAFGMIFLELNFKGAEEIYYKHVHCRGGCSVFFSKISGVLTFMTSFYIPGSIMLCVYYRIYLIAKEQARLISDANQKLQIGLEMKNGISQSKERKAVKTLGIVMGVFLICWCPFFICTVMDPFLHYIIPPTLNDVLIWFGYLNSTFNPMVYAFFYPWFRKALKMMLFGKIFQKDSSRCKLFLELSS
#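 System: CHO RD-HGA16 cells carrying human TAAR1 plus Gα16; Incubation: 17-24 h seeding, 75 min 37 °C dye, 30 min RT; Measured by: Fluo-8 fluorescence, 5 s baseline then 140 s kinetic read; Control set: DMSO and PEA EC100; Replication: single well for each compound.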
# OXTR agonist: human OXTR agonism | 0.32% of 320,000 active | CHO-OTR cells, Fluo-8 calcium fluorescence; normalized: DMSO 0%, oxytocin 100% | activation, % at 3 µM;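 active = activation above the mean of all tested compounds plus 3 SD, cutoff set per screening run, cut at about 20% in these data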;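 also: peak over basal fluorescence ratio from a 100 s FLIPR kinetic read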
# V1aR counter: counter-screen for oxytocin receptor agonists: human V1a receptor agonists; P37288; CHO-V1R cells, Fluo-8 calcium fluorescence, agonist mode; 0% DMSO, 100% 3 nM vasopressin; activation, % at 3 µM; 0.25% of 320,000 active;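 active = activation above the mean activation of all tested compounds plus 3 SD, per screening run, cut at about 20% in these data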;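 also: signal is peak over basal fluorescence ratio across a 100 second FLIPR read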
# OXTR potentiate: human OXTR potentiation | P30559 | CHO-OTR cells, Fluo-8 calcium fluorescence, potentiator mode; 0% = oxytocin EC15, 100% = EC100 | activation, % at 3 µM | 0.061% of 320,000 active | AID 2445;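 active = activation above that plate's cutoff, the mean activation of tested compounds plus 3 SD, cut at about 6.6% in these data, passing the limit was not always enough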;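 also: 100% uses oxytocin at 75 nM as the full agonist control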
#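 assay system = CHO-OTR cells, human receptor | schedule = compound 6 min at room temperature before oxytocin, 100 s read | detection = Fluo-8 intracellular calcium fluorescence, ex 470-495, em 515-575 nm | evaluation = normalized max/min fluorescence ratio, % activation | control set = EC15 oxytocin alone as 0%, 75 nM oxytocin (EC100) as 100%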
# TAAR1 antag: human TAAR1 antagonism; Q96RJ0; CHO RD-HGA16 TAAR1, Fluo-8 calcium fluorescence, antagonist; inhibition, % at 3 µM; 1.5% of 360,000 active;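 active = inhibition above a per-plate cutoff, the mean inhibition of test compounds on that plate plus 3 SD, cut at about 49% in these data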;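 also: 0% = DMSO plus EC80 beta-PEA response and 100% = DMSO alone without agonist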
#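 Test system: CHO RD-HGA16 cells bearing hTAAR1 | Reagent: β-PEA, EC80 | Compound dosing: 3 µM, single point | Schedule: Dye loading 75 min at 37 °C, then 30 min room temperature | Signal: Calcium fluorescence with Fluo-8 | Evaluation: Percent inhibition of PEA-evoked calcium signal, max/basal emission ratio | Control set: DMSO-only wells and EC80 β-PEA-stimulated wells | Repeats: Singlicate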
# An asterisk follows results filed as active; / = no result given.
SMILES,TAAR1 agonist,OXTR agonist,V1aR counter,OXTR potentiate,TAAR1 antag
CC(C)Cn1c(N)c(C(=O)CSc2nc3ccccc3c(=O)n2CCCN2CCOCC2)c(=O)n(C)c1=O,/,0,1,-6,/
COC(=O)c1cc2c(C)cc3ccc(C)cn3c-2c1C(=O)OC,4,0,1,-14,-5
C=CCc1cccc2cc(C(=O)N(C)C)c(=O)oc12,-1,0,0,0,0
CC1=NN(c2ccccc2)C(=O)/C1=C\N1CC(C)OC(C)C1 (stereo not drawn),98*,1,0,2,70*
C=CCN(CC=C)Cc1cc(=O)oc2cc(C)c(Cl)cc12,1,/,/,/,-10
O=C(C1CCN(S(=O)(=O)c2cccc3cccnc23)CC1)N1CCCC1,2,1,0,-5,1
COc1ccc(OC)c(-c2csc(NC(=O)Cn3[nH]c(=O)c4ccccc4c3=O)n2)c1,4,0,1,-6,54*
O=S(=O)(Cc1ccccc1)Nc1ccccc1,0,1,0,-17,-2
CC(Oc1ccc(Cl)cc1Cl)c1nc(-c2ccc(NC(=O)c3cccnc3)cc2)no1 (stereo not drawn),9,3,1,-8,57*
COc1ccc2sc(-c3ccc(SC)cc3)c(-c3ccc(O)cc3)c2c1,20,1,0,-12,58*
N#Cc1nc(-c2cccs2)oc1NCc1ccc(Cl)cc1,15,-1,1,-16,50*
O=C(NCCc1ccccc1C(F)(F)F)c1cc(COc2ccccc2)on1,5,/,/,/,-1
Oc1ccc(/C=N/Nc2ccnc3cc(Cl)ccc23)c(O)c1,44*,3,3,0,-24
O=C1NC[C@@H](CCCCN2C[C@H](Cc3ccc(O)cc3)N(CC3CCCCC3)C(=O)C2=O)N(CCC2CCCCC2)C1=O,43*,/,/,/,-4
COc1ccc(C(c2nnnn2C2CCCC2)N2CCN(C(=O)c3ccco3)CC2)cc1OC (stereo not drawn),2,1,2,4,8
COC(=O)[C@]1(C)CCC[C@@]2(C)C3CC[C@]4(OC(C)=O)C[C@@]3(CCC21)CC4=O (stereo partly drawn),14,-1,-1,-8,51*
Cc1ccc(C)c(OCCCN2CCc3ccccc3C2)c1,39*,0,-1,0,-13
COc1ccccc1CN1CCNC(=O)C1CC(=O)NC1Cc2ccccc2C1 (stereo not drawn),41*,0,1,-10,-14
CCOc1ccc(-n2c(C)cc(/C=N/NC(=O)C(N)=O)c2C)cc1,-1,0,-1,2,-26
COC(=O)c1c(C)[nH]c(C(=O)/C=C/c2ccccc2F)c1C,2,-1,0,-6,-13
CCOc1cccc(-c2c(C(=O)N/N=C/c3sccc3C)nnn2-c2nonc2N)c1,31,2,1,-1,-4
CCN(C(=O)COc1cc(=O)n(CC)c2ccccc12)c1cccc(Cl)c1,12,1,2,-11,3
O=C(c1cn(-c2ccccc2)nc1-c1cccs1)N1CCN(c2ccccn2)CC1,11,-2,0,-5,49*
O=[N+]([O-])c1ccc(NC(=S)NCCc2ccc(Cl)cc2)cc1,8,15,8,-31,57*
CCOC(=O)[C@]12CCCC=C1N(Cc1ccc(Cl)cc1Cl)C(=O)[C@H](CC(=O)NCCc1ccccc1OC)C2,40*,/,/,/,19
SMILES,TAAR1 agonist,OXTR agonist,V1aR counter,OXTR potentiate,TAAR1 antag
CCCCOC(=O)Cn1c(=N)n(CCC)c2ccccc21,2,0,0,-15,-26
Cc1cc(=O)[nH]c(SCC(=O)Nc2ccccc2[N+](=O)[O-])n1,2,0,0,-1,-19
CCOC(=O)[C@]12CCCC=C1N(CCc1ccc(OC)c(OC)c1)C(=O)[C@H](CC(=O)NCCc1ccccc1OC)C2,46*,/,/,/,3
CC(=O)c1ccc(NC(=O)COC(=O)c2c3c(nc4ccccc24)/C(=C\c2cccs2)CCC3)cc1,8,1,1,-13,58*
O=C1N=c2ccccc2=C1c1sc(=S)n(NC(=O)c2cccc(O)c2)c1O,18,/,/,/,51*
O=C(COc1ccc(S(=O)(=O)N2CCCC2)cc1Cl)Nc1ccc2c(c1)OCO2,10,1,3,-9,50*
O=C(c1ccco1)N1CCN(C(c2ccccc2Cl)c2nnnn2Cc2cccs2)CC1 (stereo not drawn),27,4,4,-7,59*
OC[C@@H]1CN(Cc2cccc3ccccc23)C[C@H](n2cnc3c(NCc4ccco4)ncnc32)O1,20,/,/,/,65*
COc1ccc(NC(=O)c2cc(-c3cc(Cl)ccc3OC)n[nH]2)c(OC)c1,2,/,/,/,54*
COc1ccc(-n2ncc3c(N4CCN(c5cc(C)ccc5C)CC4)ncnc32)cc1,-3,0,1,-1,103*
CN(C)C(CNC(=O)c1ccc(C2SCCS2)cc1)c1ccccc1 (stereo not drawn),38*,2,2,-7,-18
O=C(c1ccc(OC2CCN(CCc3ccccc3)CC2)cc1)N1CCC[C@H]1CO,1,/,/,/,-17
C#CCNC(=O)C1=C[C@@H](c2csc3ccccc23)C[C@@H](OCc2ccc(CO)cc2)O1,20,2,4,-22,54*
Cc1[nH]c2ccccc2c1C(c1ccccn1)N1CCCC1 (stereo not drawn),0,0,0,0,13
O=C(Cc1ccc(NC(=O)C2CCN(C(=O)CCc3ccccc3)CC2)cc1)Nc1cccc(C(=O)N2CCCC2)c1,0,/,/,/,-41
O=C(CCNC(=O)c1ccc(Br)cc1)NCC1CCCO1 (stereo not drawn),2,-1,0,-5,-5
